Assay outcomes (PubChem BioAssay)
The list is not random: actives were taken first. Their share in the collection is about 7.2%.
PLAP act – PLAP enzyme activators, biochemical, luminescence, HTS | Alkaline phosphatase, placental type (Homo sapiens), P05187 | purified PLAP enzyme, luminescent substrate read-out; stronger effect = higher value | activation fold at 20 µM | hit rate 1.2% among 96,000 | AID 696, 2007; in the data active = activation fold above about 2
Target sequence (P05187 whole entry, looked up): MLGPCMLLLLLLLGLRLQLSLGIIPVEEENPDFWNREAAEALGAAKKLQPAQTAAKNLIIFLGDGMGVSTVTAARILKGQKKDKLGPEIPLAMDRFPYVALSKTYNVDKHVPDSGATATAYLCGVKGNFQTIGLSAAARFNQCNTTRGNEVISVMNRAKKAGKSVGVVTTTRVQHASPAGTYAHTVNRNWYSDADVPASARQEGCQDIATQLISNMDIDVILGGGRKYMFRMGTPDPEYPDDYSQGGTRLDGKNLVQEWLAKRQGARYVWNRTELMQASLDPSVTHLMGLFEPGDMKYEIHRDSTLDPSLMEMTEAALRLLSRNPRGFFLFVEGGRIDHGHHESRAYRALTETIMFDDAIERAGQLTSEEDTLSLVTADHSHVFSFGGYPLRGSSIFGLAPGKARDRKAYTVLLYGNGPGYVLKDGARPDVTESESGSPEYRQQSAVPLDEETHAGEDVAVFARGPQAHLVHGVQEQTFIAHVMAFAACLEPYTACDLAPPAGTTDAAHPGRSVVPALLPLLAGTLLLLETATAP
E coli WT exp – growth inhibitors of wild-type E. coli, primary screen, strain BW25113, expanded library, OD600; growth inhibition, % at 100 µM; hit rate 0.15% among 98,000; OD600 absorbance;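 active = growth inhibition above about 50% at one test dose, limit read from the data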;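 also: growth measured after 20 h incubation at 37 °C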
Ecoli tolC – growth inhibitors of E. coli tolC mutant, primary screen, strain BW25113 ΔtolC::kan, 384-well. OD615. growth inhibition, % at 10 µM (by protocol). hit rate 2.2% among 65,000. AID 573, 2007;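 active = growth inhibition at or above a cutoff equal to the mean over every tested compound plus 3 SD, cut at about 60% in these data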;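 also: growth measured after 20 h incubation at 37 °C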
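Doses: one dose of 10 µM final / Material: E. coli BW25113 ΔtolC::kan, tolC deletion mutant strain / Buffer or medium: LB with kanamycin 50 µg/mL / Evaluation: percent growth inhibition / Detection: optical density read at 615 nm / Incubation: 37 °C, 20 h exposure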
PostGolgi ctrl – growth inhibition of yeast control strain, primary screen, counter-screen for post-Golgi transport modulator project | AID 738, 2007 | hit rate 5% among 98,000 | efflux-deficient yeast background strain, growth absorbance A615, 16 h | inhibition, % at 10 µM
PostGolgi yeast – phenotypic screen on post-Golgi transport, primary screen; hit rate 0.9% among 98,000; AID 739, 2007; inhibition, % at 10 µM; post-Golgi transport phenotypic cell assay;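 also: yeast cells grown in 1536-well plates; yeast grown about 18 h at 30C before absorbance read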
* marks the source's active call; other numbers are inactive results. Rule as the data show it, unless noted: active = inhibition above about 30%; inactive = the rest.

O=C(NC1CCCCCCC1)c1ccccc1O was read as PLAP act 0.9, E coli WT exp 12.0, Ecoli tolC 83.5*, PostGolgi ctrl 8.3 and PostGolgi yeast 5.9.
`S=C(c1ccc(-c2ccc(Cl)c(Cl)c2)o1)N1CCOCC1` gave PLAP act 1.3, E coli WT exp -5.0, Ecoli tolC 64.6*, PostGolgi ctrl 17.4 and PostGolgi yeast -6.7.
COc1ccc(-c2nc(C#N)c(NC(C)c3ccccc3)o2)cc1OC (stereo not drawn) was read as PLAP act 1.1, E coli WT exp -7.0, Ecoli tolC 12.2, PostGolgi ctrl 7.5 and PostGolgi yeast 11.3.
Screening COC(=O)c1sccc1NC(=O)c1cccnc1 returned PLAP act 0.9, E coli WT exp 4.0, Ecoli tolC 8.1, PostGolgi ctrl -13.8 and PostGolgi yeast 11.7.
`CCN(CC)S(=O)(=O)c1ccc2oc(C(=O)NCCCN3CCOCC3)c(C)c2c1` gave PLAP act 2*, E coli WT exp 2.0, PostGolgi ctrl 7.2 and PostGolgi yeast 5.0.
Screening O=C(c1cc(-c2ccc(Cl)cc2)n(-c2cc(Cl)ccc2Cl)n1)N1CCOCC1 returned PLAP act 1.3, E coli WT exp -2.0, PostGolgi ctrl 42.6* and PostGolgi yeast 5.0.
Screening O=C(CCn1c(=O)oc2ccccc21)N1CCN(c2ccccc2F)CC1 returned PLAP act 1.4, E coli WT exp 4.0, Ecoli tolC -8.3, PostGolgi ctrl 4.2 and PostGolgi yeast 3.2.
`c1ccc(CSc2nnc(-c3cccs3)n2Cc2ccco2)cc1` gave Ecoli tolC 95.6*.
For O=P(COc1ccccc1)(c1ccccc1)c1ccccc1 the results were PLAP act 0.9, E coli WT exp 3.0, PostGolgi ctrl 7.6 and PostGolgi yeast -0.2.
`Cc1ccc(NC(=O)NNc2cccc(Cl)n2)cc1` gave PLAP act 0.8, E coli WT exp -6.0, PostGolgi ctrl 6.7 and PostGolgi yeast -11.1.
Cc1ccc(C)c(OCC(=O)Nc2nc3ccc([N+](=O)[O-])cc3s2)c1C was read as PLAP act 1.1, E coli WT exp -23.0, PostGolgi ctrl 34.2* and PostGolgi yeast 5.7.
Screening COC(=O)c1c(NC(=O)CSc2nnnn2-c2ccccc2)sc2c1CCC(C)C2 (stereo not drawn) returned PLAP act 1.1, E coli WT exp -13.0, Ecoli tolC 2.2, PostGolgi ctrl 9.8 and PostGolgi yeast 11.9.
CC1CCCN(S(=O)(=O)c2ccc(NC(=O)CCN3C(=O)c4ccccc4C3=O)cc2)C1 (stereo not drawn) was read as PLAP act 1, E coli WT exp -7.0, PostGolgi ctrl 18.2 and PostGolgi yeast 41.8*.
`CCn1cc(S(=O)(=O)CC(=O)Nc2ccc(OC)cc2)c2ccccc21` gave PLAP act 1, E coli WT exp 8.0, Ecoli tolC 9.4, PostGolgi ctrl -6.4 and PostGolgi yeast 2.7.
`Cc1cc(C(=O)Nc2ccccc2)c(C)o1` gave PLAP act 0.8, E coli WT exp 7.0, PostGolgi ctrl 2.4 and PostGolgi yeast -4.6.
`CCN(CC)CCCNC(CC(=O)O)C(=O)O` (stereo not drawn) gave Ecoli tolC -15.3.
Screening COc1ccc(Cl)cc1C(=O)Nc1nnn(C)n1 returned PLAP act 0.9, E coli WT exp -2.0, Ecoli tolC -3.5, PostGolgi ctrl -7.1 and PostGolgi yeast -4.7.
Screening Cc1ccc(OCCCn2c(=O)sc3ccccc32)cc1 returned PLAP act 0.9, E coli WT exp -4.0, PostGolgi ctrl 24.0 and PostGolgi yeast -5.8.
For C=CCc1ccc(OCCOCCNCCCC)c(OC)c1 the results were PLAP act 1.6, E coli WT exp 1.0, PostGolgi ctrl 6.5 and PostGolgi yeast 1.0.
Screening CCn1c(-c2ccc(Cl)cc2)n[nH]c1=S returned PLAP act 0.8, E coli WT exp 4.0, PostGolgi ctrl 5.2 and PostGolgi yeast 2.1.
For CCc1cc2c(=O)n(Cc3ccco3)c(SCc3c(C)noc3C)nc2s1 the results were PLAP act 1.2, E coli WT exp -28.0, Ecoli tolC 64.7*, PostGolgi ctrl 32.5* and PostGolgi yeast -4.5.
Screening O=C(Nc1ccccc1Cl)c1cc(S(=O)(=O)N2CCOCC2)cs1 returned PLAP act 0.8, E coli WT exp -1.0, PostGolgi ctrl 31.3* and PostGolgi yeast 1.0.
`CN1/C(=C\C(=O)c2cccs2)Sc2ccccc21` gave PLAP act 1, E coli WT exp 3.0, Ecoli tolC 68.2*, PostGolgi ctrl 3.4 and PostGolgi yeast 24.3.
For O=C(COC(=O)CC12CC3CC(CC(C3)C1)C2)Nc1ncc(Cl)cc1Cl the results were PLAP act 1.5, E coli WT exp -8.0, PostGolgi ctrl 37.0* and PostGolgi yeast -3.5.
For COc1ccccc1NC(=O)c1nn(C)cc1Br the results were PLAP act 1, E coli WT exp 2.0, PostGolgi ctrl 35.7* and PostGolgi yeast -5.7.
`COc1ccc(-n2c3c(cc(C(=O)Nc4ccc5c(c4)C(=O)NC5=O)c2=O)C(=O)CCC3)cc1` gave Ecoli tolC -20.6.
For O=C(NCc1ccccn1)c1cccc([N+](=O)[O-])c1 the results were PLAP act 1, E coli WT exp 10.0, PostGolgi ctrl 2.6 and PostGolgi yeast -6.8.
`CCOC(=O)COc1ccccc1C1Nc2ccccc2C(=O)N1c1cccc(Cl)c1` (stereo not drawn) gave PLAP act 1.1, E coli WT exp -8.0, PostGolgi ctrl 12.9 and PostGolgi yeast 44.2*.
For Cc1cccn2c(=O)c3cc(C(=O)NCc4ccco4)c(=N)n(CCc4ccccc4)c3nc12 the results were Ecoli tolC 65.5*.
`Cc1ccc(S(=O)(=O)NNC(=O)c2sccc2-n2cccc2)cc1` gave PLAP act 1.1, E coli WT exp 5.0, PostGolgi ctrl 1.1 and PostGolgi yeast -11.0.
Screening COc1ccc(NC(=O)C2CCN(c3cc(C)nc(-c4ccccc4)n3)CC2)cc1 returned PLAP act 1.9, E coli WT exp -9.0, Ecoli tolC 29.0, PostGolgi ctrl 15.1 and PostGolgi yeast -4.9.
`CCn1c(SCC(=O)Nc2nc(-c3ccc(C)cc3)cs2)nnc1-c1ccccc1` gave PLAP act 1.2, E coli WT exp 4.0, PostGolgi ctrl -0.8 and PostGolgi yeast -4.4.
Screening CC(NCc1ccc(N(C)C)cc1)C1CC2CCC1C2 (stereo not drawn) returned PLAP act 0.8, E coli WT exp 26.0, PostGolgi ctrl 20.5 and PostGolgi yeast -1.1.
